Data on 17 compounds can be found in ChEMBL document CHEMBL1155459, “On-bead screening of a combinatorial fumaric acid derived peptide library yields antiplasmodial cysteine protease inhibitors with unusual peptide sequences” (J Med Chem, 2009).

Calls of active or inactive are those of the source. The calls are words filed in the database; no cut-off is given here. Square brackets hold non-standard residues; d marks the D form. Peptide text beside a SMILES is read from it. * marks the point of attachment. Fumaroyl(AlaGlyPheOH) = C[C@H](NC(=O)/C=C/C(=O)*)C(=O)NCC(=O)N[C@@H](Cc1ccccc1)C(=O)O; Fumaroyl(GlyGlyPheOH) = O=C(/C=C/C(=O)*)NCC(=O)NCC(=O)N[C@@H](Cc1ccccc1)C(=O)O; Chg = N[C@H](C(=O)O)C1CCCCC1; Dap = NC[C@H](N)C(=O)O

The target in assay [1] is Rhodesain (Trypanosoma brucei rhodesiense) (UniProt Q95PM0). In words: Inhibition of Trypanosoma brucei rhodesiense recombinant rhodesain at 100 uM. In a few lines:
(§1)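 Single-point screen at 100 μM inhibitor (final). Recombinant enzyme in 50 mM acetate pH 5.5, 5 mM EDTA, 200 mM NaCl, 5 mM DTT, 10% DMSO final; Cbz-Phe-Arg-AMC 40 μM (or Cbz-Leu-Arg-AMC 25 μM) hydrolysis followed by fluorescence (ex 380/em 460 nm). % inhibition = 100(1 − vi/vc) from progress-curve slopes vs DMSO control; at least two independent assays.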

Assay [2] in a line: Inhibition of Plasmodium falciparum falcipain-2 after 12 hrs by fluorescence spectroscopy-based on-bead assay. Further details: concentration or dose not given beside the values. The note with it: concentration not given here. The method in brief: (§2)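 Library members on resin (PEGA, theoretical loading 0.40 mmol/g; added as DMSO suspension, 0.64 mM final inhibitor) preincubated with enzyme 12 h, then Cbz-Phe-Arg-AMC 40 μM added; AMC release followed by fluorescence (ex 380/em 460 nm). Kinetics compared with inhibitor-free amino-PEGA resin.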

Assay [3] concerns Plasmodium falciparum. In words: Inhibition of Plasmodium falciparum recombinant falcipain-2 expressed in Escherichia coli at 100 uM after 20 min by spectrofluorometry. In a few lines:
as §1

In assay [4] the target is Rhodesain (Trypanosoma brucei rhodesiense) (UniProt Q95PM0). In words: Inhibition of Trypanosoma brucei rhodesiense rhodesain after 12 hrs by fluorescence spectroscopy-based on-bead assay. On the set-up: concentration or dose not given beside the values. The note with it: concentration not given here. The method in brief: as §2
Rhodesain (Trypanosoma brucei rhodesiense), sequence (Q95PM0 1-450): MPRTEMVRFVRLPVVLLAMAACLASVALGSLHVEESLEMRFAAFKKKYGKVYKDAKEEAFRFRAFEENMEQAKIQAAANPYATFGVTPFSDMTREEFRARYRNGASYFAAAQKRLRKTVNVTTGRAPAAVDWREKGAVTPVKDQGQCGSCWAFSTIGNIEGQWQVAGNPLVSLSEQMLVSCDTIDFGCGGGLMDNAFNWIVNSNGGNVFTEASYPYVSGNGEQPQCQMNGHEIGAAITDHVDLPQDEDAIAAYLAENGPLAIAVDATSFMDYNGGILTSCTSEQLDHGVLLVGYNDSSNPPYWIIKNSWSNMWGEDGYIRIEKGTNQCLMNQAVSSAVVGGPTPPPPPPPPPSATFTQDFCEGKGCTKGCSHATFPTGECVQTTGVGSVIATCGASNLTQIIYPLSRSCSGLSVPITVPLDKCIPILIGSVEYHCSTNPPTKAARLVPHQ
Assay [5] addresses Cathepsin B (Homo sapiens, UniProt P07858). In words: Inhibition of human liver cathepsin B at 100 uM.
The nature of assay [6]: Inhibition of Plasmodium falciparum recombinant falcipain-2 expressed in Escherichia coli after 20 min using Cbz-Phe-Arg-AMC as substrate by spectrofluorometry. The note with it: in the assay text read “over 5-10 min” for “after 20 min”. The method in brief: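 Continuous assay without preincubation. Recombinant falcipain-2 in 50 mM acetate pH 5.5, 5 mM EDTA, 200 mM NaCl, 5 mM DTT, 10% DMSO final; Cbz-Phe-Arg-AMC (40 μM, Km 21.5 μM) or Cbz-Leu-Arg-AMC (25 μM, Km 8.4 μM). Fluorescence monitored 5-10 min at 0.1-80 μM inhibitor. Ki from Dixon plot, corrected to zero substrate; at least two independent assays.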

Assay [7] concerns Plasmodium falciparum. In words: Antiplasmodial activity against Plasmodium falciparum FCBR by fluorometric method. The class given is functional, organism-based, FCBR/Columbia.
Assay [8] addresses Rhodesain (Trypanosoma brucei rhodesiense, UniProt Q95PM0). As to the kind of experiment: Inhibition of Trypanosoma brucei rhodesiense recombinant rhodesain.
The target in assay [9] is Procathepsin L (Bos taurus, UniProt P25975). In words: Inhibition of bovine spleen cathepsin L. The method in brief:
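Cathepsin L (bovine spleen) or B (human liver) hydrolysis of Cbz-Phe-Arg-AMC (40 μM) followed by fluorescence for 5-10 min without preincubation at 0.1-80 μM inhibitor, 10% DMSO final.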

One may read the inhibition as the relative decrease from the control value, in per cent. For orientation: Ki means a measure of affinity in units of concentration, obtained from inhibition or displacement. For orientation: IC50 means the concentration needed to halve the response being measured.

Rhodesain, sequence (Q95PM0 whole entry): as the sequence (Q95PM0 1-450) above
Procathepsin L, sequence (P25975 whole entry): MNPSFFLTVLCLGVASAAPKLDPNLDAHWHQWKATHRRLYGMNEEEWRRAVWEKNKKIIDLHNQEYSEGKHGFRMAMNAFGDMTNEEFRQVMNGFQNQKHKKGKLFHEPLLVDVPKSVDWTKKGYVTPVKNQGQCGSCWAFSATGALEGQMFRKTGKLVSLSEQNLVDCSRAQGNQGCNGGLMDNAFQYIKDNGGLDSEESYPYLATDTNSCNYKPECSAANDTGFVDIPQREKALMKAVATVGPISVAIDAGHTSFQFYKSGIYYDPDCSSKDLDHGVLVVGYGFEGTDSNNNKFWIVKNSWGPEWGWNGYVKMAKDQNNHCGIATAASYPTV

For the compound `Cc1ccc(C(=O)Nc2ccc(S(=O)(=O)O)c3cc(S(=O)(=O)O)cc(S(=O)(=O)O)c23)cc1NC(=O)c1cccc(NC(=O)Nc2cccc(C(=O)Nc3cc(C(=O)Nc4ccc(S(=O)(=O)O)c5cc(S(=O)(=O)O)cc(S(=O)(=O)O)c45)ccc3C)c2)c1`, the inhibition in assay [1] turned out to be 32%.
Turning to `CC(C)C[C@H](NC(=O)[C@H](CCC(N)=O)NC(=O)/C=C/C(=O)N[C@@H](C)C(=O)NCC(=O)N[C@@H](Cc1ccccc1)C(=O)O)C(=O)N[C@H](C(=O)N[C@H](C(N)=O)C(C)C)C(C)C` (HELM PEPTIDE1{[C[C@H](NC(=O)/C=C/C(=O)[*:2])C(=O)NCC(=O)N[C@@H](Cc1ccccc1)C(=O)O].Q.L.V.V.[am]}$$$$V2.0), the inhibition in [2] stood at 48%; in assay [3], 45%; in assay [4] it was 64%; in assay [1], 37%; in assay [5] it was 23%.
In the case of `CC(C)C[C@H](NC(=O)[C@H](Cc1ccccc1)NC(=O)[C@H](CC(N)=O)NC(=O)/C=C/C(=O)NCC(=O)NCC(=O)N[C@@H](Cc1ccccc1)C(=O)O)C(=O)N[C@H](C(N)=O)C(C)C` (HELM PEPTIDE1{[O=C(/C=C/C(=O)[*:2])NCC(=O)NCC(=O)N[C@@H](Cc1ccccc1)C(=O)O].N.F.L.V.[am]}$$$$V2.0), the inhibition in [2] came out at 70%; in assay [3], 49%; in assay [4], 61%; in [1], 6%; in [5] it was 24%.
Take `CC(C)C[C@H](NC(=O)[C@H](CC(N)=O)NC(=O)/C=C/C(=O)NCC(=O)NCC(=O)N[C@@H](Cc1ccccc1)C(=O)O)C(=O)N[C@@H](C)C(=O)N[C@H](C(N)=O)C(C)C` (HELM PEPTIDE1{[O=C(/C=C/C(=O)[*:2])NCC(=O)NCC(=O)N[C@@H](Cc1ccccc1)C(=O)O].N.L.A.V.[am]}$$$$V2.0): the inhibition in [2] was 41%; in assay [3], 33%; in assay [4] it was 24%; in assay [1] it was 8%; in assay [5] it was 17%. The Ki in assay [6] was 67.5 µM.
For `CC(C)C[C@H](NC(=O)[C@H](CC(N)=O)NC(=O)/C=C/C(=O)NCC(=O)NCC(=O)N[C@@H](Cc1ccccc1)C(=O)O)C(=O)N[C@@H](CC(C)C)C(=O)N[C@H](C(N)=O)C(C)C` (HELM PEPTIDE1{[O=C(/C=C/C(=O)[*:2])NCC(=O)NCC(=O)N[C@@H](Cc1ccccc1)C(=O)O].N.L.L.V.[am]}$$$$V2.0), the inhibition was 70% in assay [2]; 92% in [3]; 71% in assay [4]; 63% in [1]; 21% in assay [5]. Also, the Ki is 10.1 µM in [6] and 2.7 µM in [8]. Also, the IC50 in [7] (Plasmodium falciparum, FCBR/Columbia, read-out: IC50) was 74 µM.
On to `CC(C)C[C@H](NC(=O)[C@@H](NC(=O)[C@H](CC(N)=O)NC(=O)/C=C/C(=O)NCC(=O)NCC(=O)N[C@@H](Cc1ccccc1)C(=O)O)c1ccccc1)C(=O)N[C@H](C(N)=O)C(C)C` (HELM PEPTIDE1{[O=C(/C=C/C(=O)[*:2])NCC(=O)NCC(=O)N[C@@H](Cc1ccccc1)C(=O)O].N.[Phg].L.V.[am]}$$$$V2.0), for which the inhibition in [2] is 51%; in assay [3] it was 76%; in assay [4] it was 50%; in assay [1] it was 26%; in assay [5], 13%. In addition, the Ki in assay [6] is 21.3 µM. Besides, the IC50 entry in assay [7] is recorded as “Not Active”.
In the case of `CC[C@H](C)[C@H](NC(=O)[C@H](CNC(C)=O)NC(=O)/C=C/C(=O)NCC(=O)NCC(=O)N[C@@H](Cc1ccccc1)C(=O)O)C(=O)N[C@H](C(=O)N[C@H](C(N)=O)C(C)C)C(C)C` (HELM PEPTIDE1{[O=C(/C=C/C(=O)[*:2])NCC(=O)NCC(=O)N[C@@H](Cc1ccccc1)C(=O)O].[O=C([C@H](CN[*:3])N[*:1])[*:2]].I.V.V.[am]}|PEPTIDE2{[ac]}$PEPTIDE1,PEPTIDE2,2:R3-1:R2$$$V2.0), the inhibition in assay [2] was 28%; in assay [4], 41%.
As for `CC(=O)NC[C@H](NC(=O)/C=C/C(=O)NCC(=O)NCC(=O)N[C@@H](Cc1ccccc1)C(=O)O)C(=O)N[C@@H](CC(C)C)C(=O)N[C@@H](C)C(=O)N[C@H](C(N)=O)C(C)C` (HELM PEPTIDE1{[O=C(/C=C/C(=O)[*:2])NCC(=O)NCC(=O)N[C@@H](Cc1ccccc1)C(=O)O].[O=C([C@H](CN[*:3])N[*:1])[*:2]].L.A.V.[am]}|PEPTIDE2{[ac]}$PEPTIDE1,PEPTIDE2,2:R3-1:R2$$$V2.0), the inhibition was 32% in assay [2], 18% in [3], 32% in assay [4] and 30% in [1]. Further, the inhibition entry in [5] is “inactive”. In addition, the affinity in assay [9], expressed as Ki, was 20.8 µM.
On to `CC(=O)NC[C@H](NC(=O)/C=C/C(=O)NCC(=O)NCC(=O)N[C@@H](Cc1ccccc1)C(=O)O)C(=O)N[C@@H](CC(C)C)C(=O)N[C@H](C(=O)N[C@H](C(N)=O)C(C)C)C(C)C` (HELM PEPTIDE1{[O=C(/C=C/C(=O)[*:2])NCC(=O)NCC(=O)N[C@@H](Cc1ccccc1)C(=O)O].[O=C([C@H](CN[*:3])N[*:1])[*:2]].L.V.V.[am]}|PEPTIDE2{[ac]}$PEPTIDE1,PEPTIDE2,2:R3-1:R2$$$V2.0), for which the inhibition in [2] turned out to be 41%; in [4], 54%.
The like results for `CC(=O)NC[C@H](NC(=O)/C=C/C(=O)NCC(=O)NCC(=O)N[C@@H](Cc1ccccc1)C(=O)O)C(=O)N[C@H](C(=O)N[C@@H](C)C(=O)N[C@H](C(N)=O)C(C)C)c1ccccc1` (HELM PEPTIDE1{[O=C(/C=C/C(=O)[*:2])NCC(=O)NCC(=O)N[C@@H](Cc1ccccc1)C(=O)O].[O=C([C@H](CN[*:3])N[*:1])[*:2]].[Phg].A.V.[am]}|PEPTIDE2{[ac]}$PEPTIDE1,PEPTIDE2,2:R3-1:R2$$$V2.0) were, in that order, 37% and 36%.
The like results for `CC(=O)NC[C@H](NC(=O)/C=C/C(=O)NCC(=O)NCC(=O)N[C@@H](Cc1ccccc1)C(=O)O)C(=O)N[C@H](C(=O)N[C@@H](CC(C)C)C(=O)N[C@H](C(N)=O)C(C)C)c1ccccc1` (HELM PEPTIDE1{[O=C(/C=C/C(=O)[*:2])NCC(=O)NCC(=O)N[C@@H](Cc1ccccc1)C(=O)O].[O=C([C@H](CN[*:3])N[*:1])[*:2]].[Phg].L.V.[am]}|PEPTIDE2{[ac]}$PEPTIDE1,PEPTIDE2,2:R3-1:R2$$$V2.0) were, in that order, 38% and 66%.
In the case of `CC(=O)NC[C@H](NC(=O)/C=C/C(=O)NCC(=O)NCC(=O)N[C@@H](Cc1ccccc1)C(=O)O)C(=O)N[C@H](C(=O)N[C@H](C(=O)N[C@H](C(N)=O)C(C)C)C(C)C)c1ccccc1` (HELM PEPTIDE1{[O=C(/C=C/C(=O)[*:2])NCC(=O)NCC(=O)N[C@@H](Cc1ccccc1)C(=O)O].[O=C([C@H](CN[*:3])N[*:1])[*:2]].[Phg].V.V.[am]}|PEPTIDE2{[ac]}$PEPTIDE1,PEPTIDE2,2:R3-1:R2$$$V2.0), the figures for the inhibition in [2] and in assay [4] were 25% and 40%, respectively.
The like results for `CC(=O)NC[C@H](NC(=O)/C=C/C(=O)N[C@@H](C)C(=O)NCC(=O)N[C@@H](Cc1ccccc1)C(=O)O)C(=O)N[C@H](C(=O)N[C@@H](C)C(=O)N[C@H](C(N)=O)C(C)C)C1CCCCC1` ({Fumaroyl(AlaGlyPheOH)}-[Dap](Ac)[Chg]AV-NH2) were, in that order, 35% and 29%.
The like results for `CC(=O)NC[C@H](NC(=O)/C=C/C(=O)N[C@@H](C)C(=O)NCC(=O)N[C@@H](Cc1ccccc1)C(=O)O)C(=O)N[C@H](C(=O)N[C@@H](CC(C)C)C(=O)N[C@H](C(N)=O)C(C)C)C1CCCCC1` ({Fumaroyl(AlaGlyPheOH)}-[Dap](Ac)[Chg]LV-NH2) were, in that order, 56% and 51%.
Taken in the same sequence, the figures for `CC(=O)NC[C@H](NC(=O)/C=C/C(=O)N[C@@H](C)C(=O)NCC(=O)N[C@@H](Cc1ccccc1)C(=O)O)C(=O)N[C@H](C(=O)N[C@H](C(=O)N[C@H](C(N)=O)C(C)C)C(C)C)C1CCCCC1` ({Fumaroyl(AlaGlyPheOH)}-[Dap](Ac)[Chg]VV-NH2) were 40% and 46%.
As for `CC(=O)NC[C@H](NC(=O)/C=C/C(=O)NCC(=O)NCC(=O)N[C@@H](Cc1ccccc1)C(=O)O)C(=O)N[C@H](C(=O)N[C@@H](CC(C)C)C(=O)N[C@H](C(N)=O)C(C)C)C1CCCCC1` ({Fumaroyl(GlyGlyPheOH)}-[Dap](Ac)[Chg]LV-NH2), the values for the inhibition in assay [2] and in assay [4] were 26% and 75%, respectively.
Regarding `CC(=O)NC[C@H](NC(=O)/C=C/C(=O)NCC(=O)NCC(=O)N[C@@H](Cc1ccccc1)C(=O)O)C(=O)N[C@H](C(=O)N[C@H](C(=O)N[C@H](C(N)=O)C(C)C)C(C)C)C1CCCCC1` ({Fumaroyl(GlyGlyPheOH)}-[Dap](Ac)[Chg]VV-NH2), the inhibition in assay [2] and in [4] was 52% each time.
